Assay [1] is described as follows: SK-BR-3 cell growth inhibitors, pilot screen, 24 h, human (AID 572;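 active means viability at or below 10% of carrier control in both of two separate runs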;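 further: compound exposure lasted between 18 and 24 h rather than exactly 24 h; 100% = carrier-treated control wells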). The conditions noted are these: SK-BR-3 viability, CellTiter-Glo luminescence, at 10 µM, stronger effect = lower value. A general note: In ATP-based viability assays light output follows the ATP content of the culture.
Assay [2] can be described thus: HUVEC growth inhibition – cell-based, human, primary screen (AID 575;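 active means viability at or below 30% in both replicate assays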;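 further: 100% = median of untreated cell wells with 0.1% DMSO on each plate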). The conditions noted are these: HUVEC proliferation, CellTiter-Glo luminescence, 72 h; at 10 µM; stronger effect = lower value. A digest of the protocol:
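system = HUVEC primary cells | amount = 1250 cells/well | buffer or medium = supplemented EBM, 2% fetal bovine serum | dosing = single-point 10 µM, DMSO 0.1% final | times = 72 h compound incubation | detection = CTG luminescence | read-out = % viability relative to median vehicle-well signal on each plate | control set = vehicle and MePR control wells | format = collagen-coated 384-well format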

Assay [3] is described as follows: growth inhibitors of H69AR lung tumor, primary screen, human, duplicate replicates (AID 580;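 active means viability at or under a set limit in both replicates, limit being median viability minus 3 SD, cut at about 48% in these data, passing the limit was not always enough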;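 further: 100% = mean luminescence of untreated wells and 0% = no signal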). The conditions noted are these: H69AR lung tumor cells viability, ATP luminescence, 72 h; at 10 µM; stronger effect = lower value.
A short description of assay [4]: reversal of MRP1-mediated doxorubicin resistance, pilot screen, H69AR cells, doxorubicin co-treatment (AID 601;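 active means viability loss from added drug above about 55%, and viability with drug at most 40%, in both replicates, limit read from the data, passing the limit was not always enough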). The conditions noted are these: CellTiter-Glo, 72 h, at 10 µM; for differential viability (reversal): stronger effect = higher value.
The nature of assay [5]: 384-well plate pilot, post-Golgi transport modulator project, inhibition of yeast transport mutant growth (AID 636; in the data active means inhibition above about 31%). The conditions noted are these: absorbance 615 nm, about 18 h, stronger effect = higher value.
Assay [6] in a line: growth suppression of yeast trafficking mutant, preliminary HTS, modulators of trafficking downstream of Golgi apparatus project, 1536-format plate, OD 615 nm (AID 637). The conditions noted are these: yeast transport mutant growth, absorbance 615 nm, 18 h; stronger effect = higher value.
The mark [7] stands for this setting: H69AR cells + 2 uM doxorubicin, measured here: viability with 2 uM doxorubicin, stronger effect = lower value.
[8] abbreviates: H69AR cells, compound alone cytotoxicity.

The source made the active and inactive calls. Unless noted, no stated cut-off is given here; in the data, active means inhibition above about 30%; inactive means the rest. Peptide text beside a SMILES is read from it. * marks the point of attachment. Boc = CC(C)(C)OC(=O)*

In the case of `CCN(CC)CCNC(=O)c1ccc(N2CCCCC2)c(NS(=O)(=O)c2ccc(C)cc2)c1`, the viability in assay [1] was 81% (inactive); in assay [2], 18.5% (active); in assay [3], 76.6% (inactive); in assay [4] (setting [7]) it was 74.1%; in assay [4] (setting [8]), 76.6%. Besides, in assay [4] (H69AR cells + 2 uM doxorubicin), the differential viability (reversal) is 2.53% (inactive). Also, the results for the inhibition in assay [5] and in assay [6] were -6.13% (inactive) and 7.21% (inactive), respectively.
In the case of `N#Cc1c(N)n(CCOC(=O)c2cccc(Br)c2)c2nc3ccccc3nc12`, the viability in assay [1] is 111% (inactive); in assay [2], 75.6% (inactive); in assay [3] it was 96.4% (inactive); in assay [4] (setting [7]), 92.8%; in assay [4] (setting [8]), 96.4%. The differential viability (reversal) in assay [4] (H69AR cells + 2 uM doxorubicin) is 3.64% (inactive). The inhibition in assay [5] was -10.1% (inactive); in assay [6], 3.55% (inactive).
Consider `O=C(NCc1ccccn1)c1cc(-n2cnnc2)ccc1Cl`, for which the viability in assay [1] was 86% (inactive); in assay [2] it was 88.6% (inactive); in assay [3] it was 101% (inactive); in assay [4] (setting [7]), 102%; in assay [4] (setting [8]), 101%. The differential viability (reversal) in assay [4] (H69AR cells + 2 uM doxorubicin) was -1.2% (inactive). Moreover, the inhibition in assay [5] was -2.73% (inactive); in assay [6] it was 2.79% (inactive).
With `COCC(=O)Nc1c(C(=O)Nc2ccccc2OC)oc2ccccc12`, the viability in assay [1] was 78% (inactive); in assay [2], 59% (inactive); in assay [3], 75.1% (inactive); in assay [4] (setting [7]), 82.8%; in assay [4] (setting [8]), 75.1%. Besides, the differential viability (reversal) in assay [4] (H69AR cells + 2 uM doxorubicin) was -7.66% (inactive). The results for the inhibition in assay [5] and in assay [6] were -8.78% (inactive) and -2.79% (inactive), respectively.
With `O=C(CSc1nc2ccccc2c(=O)n1Cc1ccco1)NCc1ccccc1`, the viability in assay [1] was 72% (inactive); in assay [2] it was 82.6% (inactive); in assay [3] it was 89.4% (inactive); in assay [4] (setting [7]) it was 86.3%; in assay [4] (setting [8]), 89.4%. In addition, in assay [4] (H69AR cells + 2 uM doxorubicin), the differential viability (reversal) was 3.12% (inactive). The inhibition in assay [5] is -8.63% (inactive); in assay [6] it was 0.73% (inactive).
On to `CCCS(=O)(=O)N1CCCC(C(=O)NC2CCCC(C)C2C)C1` (centres undefined), for which the viability in assay [1] is 101% (inactive); in assay [2], 113% (inactive); in assay [3], 94.8% (inactive); in assay [4] (setting [7]), 85.8%; in assay [4] (setting [8]), 94.8%. For the same compound, in assay [4] (H69AR cells + 2 uM doxorubicin), the differential viability (reversal) was 8.93% (inactive). The values for the inhibition in assay [5] and in assay [6] were -2.73% (inactive) and -3.28% (inactive), respectively.
In the case of `Clc1ccccc1CN1CCc2sccc2C1`, the viability was 95% (inactive) in assay [1]; 78.2% (inactive) in assay [2]; 99% (inactive) in assay [3]; 79.1% in assay [4] (setting [7]); 99% in assay [4] (setting [8]). In assay [4] (H69AR cells + 2 uM doxorubicin), the differential viability (reversal) is 19.9% (inactive). The inhibition in assay [5] is 1.95% (inactive); in assay [6], 8.17% (inactive).
For the compound `Cc1ccc(CNc2cc(-c3nn4c(C)nnc4s3)ccc2C)s1`, the viability in assay [1] is 88% (inactive); in assay [2] it was 45.1% (inactive); in assay [3], 58.8% (inactive); in assay [4] (setting [7]), 40.5%; in assay [4] (setting [8]) it was 58.8%. For the same compound, the differential viability (reversal) in assay [4] (H69AR cells + 2 uM doxorubicin) is 18.3% (inactive). Moreover, the values for the inhibition in assay [5] and in assay [6] were -2.6% (inactive) and 12.3% (inactive), respectively.
For `CCCCCC(=O)N(CN1C(=O)CCC1=O)c1ccccc1`, the viability in assay [1] was 93% (inactive); in assay [2], 104% (inactive); in assay [3] it was 90.9% (inactive); in assay [4] (setting [7]), 87.4%; in assay [4] (setting [8]) it was 90.9%. The differential viability (reversal) in assay [4] (H69AR cells + 2 uM doxorubicin) is 3.52% (inactive). Moreover, the inhibition in assay [5] was -7.3% (inactive); in assay [6], -0.73% (inactive).
For `COc1ccc(-c2ccc(-c3noc(-c4ccccc4)n3)c(OC)n2)cc1`, the viability in assay [1] is 103% (inactive); in assay [2], 68.3% (inactive); in assay [3] it was 88% (inactive); in assay [4] (setting [7]), 84.7%; in assay [4] (setting [8]), 88%. Besides, the differential viability (reversal) in assay [4] (H69AR cells + 2 uM doxorubicin) was 3.25% (inactive). Further, the values for the inhibition in assay [5] and in assay [6] were -8.51% (inactive) and -10.2% (inactive), respectively.
Turning to `CCOC(=O)c1ccc(N(CC(=O)NC2CCCC2)C(=O)CNC(=O)c2ccco2)cc1`, the viability was 90% (inactive) in assay [1]; 95.4% (inactive) in assay [2]; 93.9% (inactive) in assay [3]; 92.4% in assay [4] (setting [7]); 93.9% in assay [4] (setting [8]). Moreover, the differential viability (reversal) in assay [4] (H69AR cells + 2 uM doxorubicin) was 1.51% (inactive). For the same compound, the inhibition in assay [5] is 0.13% (inactive); in assay [6] it was -2.46% (inactive).
For `Cc1cc(=O)n2nc(N3CCCC(C(=O)N4CCc5ccccc54)C3)sc2n1` (centres undefined), the viability is 82% (inactive) in assay [1]; 87.1% (inactive) in assay [2]; 85.8% (inactive) in assay [3]; 88.7% in assay [4] (setting [7]); 85.8% in assay [4] (setting [8]). Moreover, in assay [4] (H69AR cells + 2 uM doxorubicin), the differential viability (reversal) is -2.83% (inactive). Further, the inhibition in assay [5] was -6.76% (inactive); in assay [6] it was 1.64% (inactive).
For `CCN1CCN(C(=O)N[C@@H](C(=O)N[C@@H]2C(=O)N3[C@@H]2SC(C)(C)[C@@H]3C(=O)O)c2ccccc2)C(=O)C1=O`, the viability was 96% (inactive) in assay [1]; 84.1% (inactive) in assay [2]; 91.5% (inactive) in assay [3]; 105% in assay [4] (setting [7]); 91.5% in assay [4] (setting [8]). Besides, the differential viability (reversal) in assay [4] (H69AR cells + 2 uM doxorubicin) is -13.4% (inactive). For the same compound, the inhibition in assay [5] is -0.39% (inactive); in assay [6] it was 6.33% (inactive).
Take `Cc1ccc(S(=O)(=O)NCC(=O)OCN2C(=O)c3ccccc3C2=O)cc1`: the viability in assay [1] was 94% (inactive); in assay [2], 99.6% (inactive); in assay [3] it was 105% (inactive); in assay [4] (setting [7]), 115%; in assay [4] (setting [8]), 105%. Also, the differential viability (reversal) in assay [4] (H69AR cells + 2 uM doxorubicin) was -10.3% (inactive). Besides, the values for the inhibition in assay [5] and in assay [6] were -2.73% (inactive) and 0.16% (inactive), respectively.
As for `COc1ccc(Nc2nc(-c3sc(N)nc3C)cs2)cc1`, the viability was 93% (inactive) in assay [1]; 92.9% (inactive) in assay [2]; 80.2% (inactive) in assay [3]; 85.3% in assay [4] (setting [7]); 80.2% in assay [4] (setting [8]). The differential viability (reversal) in assay [4] (H69AR cells + 2 uM doxorubicin) was -5.13% (inactive). Further, the figures for the inhibition in assay [5] and in assay [6] were -8.24% (inactive) and 0.73% (inactive), respectively.
In the case of `O=C(Nc1cc(C(=O)N2CCCC2)ccc1N1CCCC1)c1ccccc1F`, the viability is 108% (inactive) in assay [1]; 119% (inactive) in assay [2]; 101% (inactive) in assay [3]; 92% in assay [4] (setting [7]); 101% in assay [4] (setting [8]). In assay [4] (H69AR cells + 2 uM doxorubicin), the differential viability (reversal) is 8.93% (inactive). In addition, the results for the inhibition in assay [5] and in assay [6] were -8.13% (inactive) and -3.64% (inactive), respectively.
`CSCCC(NC(=O)OC(C)(C)C)C(=O)NC(CC(C)C)C(N)=O` (stereo not drawn) (Boc-Met-Leu-NH2; configuration not given here): the viability in assay [1] was 91% (inactive); in assay [2], 97.7% (inactive); in assay [3], 92% (inactive); in assay [4] (setting [7]), 90.4%; in assay [4] (setting [8]), 92%. Besides, the differential viability (reversal) in assay [4] (H69AR cells + 2 uM doxorubicin) is 1.58% (inactive). Moreover, the inhibition in assay [5] is 0.39% (inactive); in assay [6] it was 0.16% (inactive).
In the case of `CCOC(=O)c1c(NC(=O)OC)sc2c1CCC2`, the viability in assay [1] was 129% (inactive); in assay [2], 89.7% (inactive); in assay [3], 87.1% (inactive); in assay [4] (setting [7]) it was 87.9%; in assay [4] (setting [8]), 87.1%. In assay [4] (H69AR cells + 2 uM doxorubicin), the differential viability (reversal) was -0.775% (inactive). Moreover, the figures for the inhibition in assay [5] and in assay [6] were 0.65% (inactive) and -4.75% (inactive), respectively.

As a reminder, the viability is a read-out of living cells in per cent, often relative to untreated cells. Broadly, the inhibition is the change of the read-out against control, counted positive when it falls.

These data come from PubChem BioAssay.
